T cruzi inh: blocks replication of Trypanosoma cruzi | T. cruzi beta-gal in NIH3T3, luminescence, 90 h | inhibition, % (concentration not given with the values) | 1.4% of 300,000 active | AID 1885;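 active = mean inhibition across valid replicates above about 55%, limit read from the data; inconclusive = mean below that limit but half or more replicates reach it; inactive = mean below it, under half of replicates reach it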;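 note: signal also drops with host cell toxicity which is not excluded here; higher percent means less beta-gal luminescence so fewer parasites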
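assay system = mouse NIH/3T3 fibroblasts infected with β-gal-expressing T. cruzi Tulahuen C4 | input = 5,000 NIH/3T3 host cells per well | buffer or medium = DMEM plus 2% FBS | timing = 3 h host attachment, then at least 90 h co-culture | measured by = GalScreen luminescence, 60 min | evaluation = luminescence reflecting intracellular parasite burden, expressed as percent inhibition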
CSC inhib: cancer stem cell inhibition | cancer stem cell-like cells viability, luminescence | inhibition, % at 7.5 µM | 1.1% of 300,000 active; in the data active = inhibition above about 75%; inconclusive = no clear call, values can overlap the other calls; tested in HMLE shEcad cells
NR3A LBD binder: NR3A (human) ligand-binding domain modulation; NR3A LBD differential scanning fluorimetry, Tm shift; 0% = protein alone, 100% = glycine-bound protein; Tm shift relative to glycine control, % at 25 µM; 2.5% of 340,000 active; AID 1259313;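 active = melting temperature shift of at least 10% of the positive control shift, at one fixed dose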
CHOP inh: inhibitors of CHOP induction in ER stress response. CHO-K1 CHOP-promoter luciferase, tunicamycin-induced, 15-18 h. inhibition, % at 10 µM. 3.8% of 220,000 active. AID 2732;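 active = compounds that reduced the stress-induced luciferase reporter signal by more than about 70% of percent inhibition, limit read from the data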
Beta apoptosis: blocks beta cell apoptosis | INS-1E cytokine-induced death, ATP luminescence, 48 h; percent of positive-control rescue, neutral wells zero | protection from apoptosis, % (concentration not given with the values) | 0.8% of 300,000 active | AID 435005;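 active = Every replicate reaches about 75%, or at least half do and their mean reaches it too, limit read from the data; inconclusive = At least half of replicates reach the limit but their mean does not; inactive = Under half of replicates reach the limit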;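 note: higher means more ATP so stronger rescue from cytokine killing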
PREPL inh: inhibitors of human prolyl oligopeptidase-like enzyme PREPL; Q4J6C6; recombinant PREPL, fluorescence polarization activity-based probe; inhibition, % at 5.96 µM; 0.68% of 320,000 active
Target sequence (Q4J6C6 whole entry, looked up): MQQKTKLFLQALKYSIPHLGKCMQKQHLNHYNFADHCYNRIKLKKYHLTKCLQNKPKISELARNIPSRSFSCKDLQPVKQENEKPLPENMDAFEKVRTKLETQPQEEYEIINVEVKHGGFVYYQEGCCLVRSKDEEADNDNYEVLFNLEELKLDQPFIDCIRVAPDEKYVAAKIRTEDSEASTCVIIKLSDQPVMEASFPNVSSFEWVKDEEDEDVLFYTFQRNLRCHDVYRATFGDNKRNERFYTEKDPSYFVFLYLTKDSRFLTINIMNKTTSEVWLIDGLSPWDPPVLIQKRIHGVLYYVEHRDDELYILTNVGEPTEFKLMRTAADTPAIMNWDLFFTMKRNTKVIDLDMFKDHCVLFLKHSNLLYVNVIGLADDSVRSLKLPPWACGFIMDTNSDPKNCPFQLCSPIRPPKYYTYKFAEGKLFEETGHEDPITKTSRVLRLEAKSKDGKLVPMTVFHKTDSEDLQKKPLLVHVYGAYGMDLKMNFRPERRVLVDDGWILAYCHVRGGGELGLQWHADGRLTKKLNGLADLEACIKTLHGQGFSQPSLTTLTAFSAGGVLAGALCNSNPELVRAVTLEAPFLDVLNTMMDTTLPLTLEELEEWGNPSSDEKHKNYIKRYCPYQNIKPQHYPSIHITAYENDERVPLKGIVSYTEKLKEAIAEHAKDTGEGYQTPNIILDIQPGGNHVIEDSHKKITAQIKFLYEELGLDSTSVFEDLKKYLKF
PREPL confirm: human PREPL inhibition, confirmation | shares compounds with PREPL inh | 67% of 2,000 active | inhibition, % at 5.96 µM | recombinant PREPL, fluorescence polarization activity probe | AID 2803
Large screens that a line does not name were inactive (follow-up assays come after a bar, where shown). Hits are enriched below; roughly 6.7% of the tested compounds scored in any of these assays. Cut-off read from the data, not from the text of the source, unless noted: active = inhibition above about 43%; inactive = the rest.

CCCCc1ccc(/C=C2\C(=O)c3ccccc3C(O)=C2C(=O)OCC)cc1	none (no result: NR3A LBD binder)
O=C(C[n+]1ccc(/C=C/c2ccccc2)cc1)c1ccc2c(c1)OCCO2	PREPL inh 63.2 | PREPL confirm inactive
CCCCn1c(CCc2ccccc2)nc2cc3[nH]c(=O)c(C(C)C)nc3cc21	PREPL inh 43.5 (no result: CHOP inh) | PREPL confirm inactive
CCCOC1CCCN(C(=O)CCc2nnc(-c3ccc4c(c3)OCO4)o2)C1 (centres undefined)	none (no result: CHOP inh)
Cc1c(C#N)c(N=CN(C)C)c(C(=O)c2ccc(Br)cc2)n1-c1ccc(Cl)cc1	T cruzi inh 57.2, PREPL inh 48.3 | PREPL confirm 53.2
COc1ccccc1-[n+]1c(C)cc(/C=C2\Sc3ccccc3N2C)cc1C	T cruzi inh 56, CHOP inh 82, Beta apoptosis 110, PREPL inh 64 | PREPL confirm 71
Nc1cc(F)ccc1N1CCCCCC1	PREPL inh 43 | PREPL confirm inactive
O=C(NCCN1CCOCC1)c1ccc(NS(=O)(=O)c2cccc([N+](=O)[O-])c2)cc1	none (no result: CHOP inh)
COc1ccc(-[n+]2c(C)cc(/C=C3\Sc4ccccc4N3C)cc2C)cc1	CHOP inh 92, Beta apoptosis 116, PREPL inh 70 | PREPL confirm 69
CN(C)c1nc(-c2ccccn2)nnc1-c1ccccc1	PREPL inh 52 | PREPL confirm 79
COc1ccc(NC(=O)c2ccco2)cc1NC(=O)c1ccco1	none
Cc1ccc(Cl)c(NC(=O)COC(=O)c2nn(-c3ccccc3)cc2O)c1Cl	none (no result: T cruzi inh, CHOP inh)
Cc1cc(C(=O)Nc2cccc(C(=O)O)c2)c(C)o1	none
O=C(Nc1ccc(F)cc1)C1C2CCC3C(CCC21)C3(Cl)Cl (centres undefined)	none
CC(=O)N1CCN(c2ccc(OC[C@H]3CO[C@](Cn4ccnc4)(c4ccc(Cl)cc4Cl)O3)cc2)CC1	PREPL inh 60.8 | PREPL confirm 64.1
COc1ccc(-c2csc(NC(=O)c3ccoc3C)n2)cc1	none (no result: CSC inhib, Beta apoptosis)
CCOc1ccc(CCNC(=O)c2ccc3c(=O)[nH]c4c(C(=O)NC(C)C)sc(=S)n4c3c2)cc1	PREPL inh 55 (no result: CHOP inh) | PREPL confirm 79
CC(C)(C)[C@H]1CCC(=O)N([C@H](CSc2ccc(Br)cc2)Cc2ccccc2)CC1	none (no result: T cruzi inh, CHOP inh)
COc1ccc(NCC(=O)N/N=C/C=C\c2ccccc2)cc1	PREPL inh 67.3 | PREPL confirm 45.7
COc1ccc(NC(=S)Nc2nc(CC(=O)Nc3ccccc3OC)cs2)cc1	none
COC1=C(Nc2ccc(C)cc2)C(=O)c2ccccc2C1=O	none
C[C@H](CO)N1C[C@H](C)[C@@H](CN(C)Cc2ccncc2)Oc2c(NS(=O)(=O)c3ccc(Cl)cc3)cccc2C1=O	PREPL inh 48 (no result: T cruzi inh, CSC inhib, CHOP inh) | PREPL confirm 45
Nc1nn(-c2ccccc2)c(N)c1N=Nc1cccc(F)c1	NR3A LBD binder 11, PREPL inh 65 | PREPL confirm 60
CC(=O)Nc1cc(OC(=O)c2ccco2)cc(OC(=O)c2ccco2)c1	PREPL inh 50 | PREPL confirm inactive
CSCCC(NC(=O)c1ccc([N+](=O)[O-])cc1Cl)C(=O)OC(C)C(=O)NCc1ccco1 (centres undefined)	none (no result: CHOP inh)
CCCCCCC(=O)N1C/C=C\C(c2ccc(OC)cc2)N(Cc2ccc(F)cc2)C(=O)[C@H]1Cc1ccccc1 (some centres undefined)	Beta apoptosis 100, PREPL inh 48 | PREPL confirm 44
NC(=S)NNc1cccc2cccnc12	T cruzi inh inconclusive, PREPL inh 62 (no result: CSC inhib, Beta apoptosis) | PREPL confirm inactive
CCC(NC(=O)OCc1ccccc1)C(=O)Oc1ccc2ccc(=O)oc2c1 (centres undefined)	none (no result: CHOP inh)
COc1ccc(Nc2nc(N3CCCC3)c3ccccc3n2)cc1	Beta apoptosis 81, PREPL inh 77 | PREPL confirm 62

Screening data (PubChem BioAssay)
